Active and inactive are the calls of the source. No cut-off for these calls is given here.
Biological target: Presenilin-1 (Homo sapiens) (UniProt P49768)
Assay: Binding affinity to gamma-secretase catalytic subunit of PS1 expressed in N2a-APP cells at 0.2 uM followed by irradiated with UV light by Western blot analysis
Type: cell-based
Outline: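 N2a-ANPP cells stably overexpressing APP and all four γ-secretase subunits treated live with 0.2 μM biotinylated photoprobe or DMSO vehicle, irradiated with 350 nm UV; membranes prepared, labeled proteins affinity-purified on streptavidin beads, resolved by SDS gel and Western blotted with antibodies to the four γ-secretase subunits or APP.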

Activity | SMILES
Active | COC(=O)CC1CCN(C(C#CCCCCNC(=O)CCCC[C@@H]2SC[C@@H]3NC(=O)N[C@@H]32)c2ccc(C3(C(F)(F)F)N=N3)cc2)C(c2ccc(C(F)(F)F)cc2)C1 (mixture of isomers)
Active | O=C(O)CC1CCN(C(C#CCCCCOC(=O)CCCC[C@@H]2SC[C@@H]3NC(=O)N[C@@H]32)c2ccc(C3(C(F)(F)F)N=N3)cc2)C(c2ccc(C(F)(F)F)cc2)C1 (mixture of isomers)

System: CHO
Assay: Modulation of gamma-secretase expressed in CHO cells co-expressing wild type APP and PS1 assessed as increase of amyloid beta-38 production sandwich ELISA
Type: cell-based
Outline: (§1)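 CHO cells stably overexpressing wild-type APP and PS1 incubated with compounds; Aβ42, Aβ40 and, for selected compounds, Aβ38 in cell-culture supernatants quantified by sandwich ELISA; IC50 derived for Aβ42.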

SMILES | Activity
CC(C)C#C[C@H](c1ccc(Cl)cc1)N1CC[C@@H](CC(=O)O)C[C@H]1c1ccc(C(F)(F)F)cc1 | Active

System: not listed separately
Assay: Modulation of gamma-secretase expressed in CHO cells co-expressing wild type APP and PS1 assessed as inhibition of amyloid beta-42 production sandwich ELISA
Type: cell-based
Outline: as §1

IC50 | SMILES
350 nM | CC(C)C#C[C@@H](c1ccc(C(F)(F)F)cc1)N1CC[C@H](CC(=O)O)C[C@@H]1c1ccc(C(F)(F)F)cc1
50 nM | CC(C)C#C[C@H](c1ccc(C(F)(F)F)cc1)N1CC[C@@H](CC(=O)O)C[C@H]1c1ccc(C(F)(F)F)cc1
616 nM | CC(C)/C=C\[C@@H](c1ccc(Cl)cc1)N1CC[C@H](CC(=O)O)C[C@@H]1c1ccc(C(F)(F)F)cc1
30 nM | CC(C)/C=C\[C@H](c1ccc(Cl)cc1)N1CC[C@@H](CC(=O)O)C[C@H]1c1ccc(C(F)(F)F)cc1
300 nM | CC(C)C#C[C@@H](c1ccc(Cl)cc1)N1CC[C@H](CC(=O)O)C[C@@H]1c1ccc(C(F)(F)F)cc1
87 nM | CC(C)C#C[C@H](c1ccc(Cl)cc1)N1CC[C@@H](CC(=O)O)C[C@H]1c1ccc(C(F)(F)F)cc1
68 nM | CC(C)CC[C@H](c1ccc(Cl)cc1)N1CC[C@@H](CC(=O)O)C[C@H]1c1ccc(C(F)(F)F)cc1
2200 nM | O=C(O)CC1CCN(C(C#CCCCCNC(=O)CCCC[C@@H]2SC[C@@H]3NC(=O)N[C@@H]32)c2ccc(C3(C(F)(F)F)N=N3)cc2)C(c2ccc(C(F)(F)F)cc2)C1 (mixture of isomers)
500 nM | O=C(O)CC1CCN(C(C#CCCCCOC(=O)CCCC[C@@H]2SC[C@@H]3NC(=O)N[C@@H]32)c2ccc(C3(C(F)(F)F)N=N3)cc2)C(c2ccc(C(F)(F)F)cc2)C1 (mixture of isomers)
1000 nM | O=C(O)CC1CCN(C(C#CCCCCOC(=O)CCCC[C@@H]2SC[C@@H]3NC(=O)N[C@@H]32)c2ccc(C(F)(F)F)cc2)C(c2ccc(C(F)(F)F)cc2)C1 (mixture of isomers)
2000 nM | O=C(O)CC1CCN(C(C#CCCCCO)c2ccc(C3(C(F)(F)F)N=N3)cc2)C(c2ccc(C(F)(F)F)cc2)C1 (racemic)
190 nM | CC(C)C#CC(c1ccc(C2(C(F)(F)F)N=N2)cc1)N1CCC(CC(=O)O)CC1c1ccc(C(F)(F)F)cc1 (racemic)
1000 nM | COc1cc(C(C#CC(C)C)N2CCC(CC(=O)O)CC2c2ccc(C(F)(F)F)cc2)ccc1-n1cnc(C)c1 (racemic)

Source: ChEMBL document CHEMBL2169857, “Synthesis of a potent photoreactive acidic γ-secretase modulator for target identification in cells” (Bioorg Med Chem, 2012)
